Laboratory results reported in ChEMBL document CHEMBL5107964, “Development of 2-deoxystreptamine-nucleobase conjugates for the inhibition of oncogenic miRNA production” (RSC Med Chem, 2022).
Activity calls are given as the source filed them. The rule behind the calls is not given here.

What was measured:
[1] = Binding affinity to 5'FAM-labeled Precursor microRNA-372 (unknown origin) assessed as dissociation constant incubated for 4 hrs by fluorescence-based assay
Procedure, shortened: (§1)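 Each 5'-FAM-labelled pre-miRNA (10 nM) was folded in 20 mM Tris-HCl pH 7.4, 12 mM NaCl, 1 mM DTT by heating at 90°C for 2 min, holding at 4°C for 10 min and returning to room temperature over 15 min. Ligand was added in 15 dilutions (0.030 nM–0.5 mM). Fluorescence (ex 485, em 535 nm) was read after 4 h. Runs were in duplicate, repeated at least three times, and KD came from a 1:1 binding model.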

[2] = Inhibition of Precursor microRNA-372 in human HEK293 cell lysate assessed as inhibition of Dicer-induced pre-miR-372 maturation by measuring fluorescence incubated for 4 hrs by FRET Dicer assay; assay type: subcellular
Procedure, shortened: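 The FRET cleavage assay used 50 nM pre-miR-372 beacon (5'-FAM, 3'-dabcyl), with HEK293 whole-cell lysate in place of recombinant enzyme. Inhibitor was preincubated with the beacon for 30 min at room temperature. After 4 h at 37°C the fluorescence rise (ex 485, em 535 nm) was measured. IC50 was obtained by nonlinear regression.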

[3] = Inhibition of 5'FAM-labeled and 3'DAB-labeled Precursor microRNA-372 (unknown origin) assessed as inhibition of Dicer-induced pre-miR-372 cleavage by measuring fluorescence incubated for 4 hrs in presence of human recombinant Dicer by FRET Dicer assay
Procedure, shortened: (§2)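 The pre-miRNA beacon (50 nM; 5'-FAM, 3'-dabcyl) in 20 mM Tris-HCl pH 7.4, 12 mM NaCl, 1 mM DTT was preincubated with inhibitor (12 dilutions) for 30 min at room temperature. Human recombinant Dicer was then added. After 4 h at 37°C the fluorescence increase (ex 485, em 535 nm) was read. Assays were in duplicate, repeated three times, and IC50 was obtained by nonlinear regression.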

[4] = Binding affinity to 5'FAM-labeled Precursor microRNA-372 (unknown origin) assessed as dissociation constant incubated for 4 hrs in presence of tRNA by fluorescence-based assay
Procedure, shortened: (§3)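 KD was measured with 10 nM folded 5'-FAM-pre-miR-372 in 20 mM Tris-HCl pH 7.4, 12 mM NaCl, 1 mM DTT, with 100 eq. competitor added to the RNA. Competitor was tRNA or duplex DNA from two 15-mer strands annealed at 90°C for 5 min then slowly cooled. Ligand was added in 15 dilutions (0.030 nM–0.5 mM) and fluorescence (ex 485, em 535 nm) read after 4 h. A 1:1 model was fitted.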

[5] = Binding affinity to 5'FAM-labeled Precursor microRNA-148a (unknown origin) incubated for 4 hrs by fluorescence-based assay; procedure, shortened: as §1
[6] = Binding affinity to 5'FAM-labeled Precursor microRNA-18a (unknown origin) incubated for 4 hrs by fluorescence-based assay; procedure, shortened: as §1
[7] = Binding affinity to 5'FAM-labeled Precursor microRNA-372 (unknown origin) assessed as dissociation constant incubated for 4 hrs in presence of DNA by fluorescence-based assay; procedure, shortened: as §3
[8] = Inhibition of 5'FAM-labeled and 3'DAB-labeled Precursor microRNA-18a (unknown origin) assessed as inhibition of Dicer-induced pre-miR-18a cleavage by measuring fluorescence incubated for 4 hrs in presence of human recombinant Dicer by FRET Dicer assay; procedure, shortened: as §2
[9] = Inhibition of 5'FAM-labeled and 3'DAB-labeled Precursor microRNA-148a (unknown origin) assessed as inhibition of Dicer-induced pre-miR-148a cleavage by measuring fluorescence incubated for 4 hrs in presence of human recombinant Dicer by FRET Dicer assay; procedure, shortened: as §2
[10] = Selectivity ratio of Kd for binding affinity to 5'FAM-labeled Precursor microRNA-372 (unknown origin) in presence of DNA to Kd for binding affinity to 5'FAM-labeled Precursor microRNA-372 (unknown origin)
[11] = Selectivity ratio of Kd for binding affinity to 5'FAM-labeled Precursor microRNA-372 (unknown origin) in presence of tRNA to Kd for binding affinity to 5'FAM-labeled Precursor microRNA-372 (unknown origin)

SMILES | Kd [1] [µM] | IC50 [2] [µM] | IC50 [3] [µM] | Kd [4] [µM] | Activity [5] | Activity [6] | Kd [7] [µM] | IC50 [8] [µM] | IC50 [9] [µM] | Selectivity ratio [10] | Selectivity ratio [11]
N[C@@H]1C[C@H](N)[C@@H](OCCn2cc(Cn3cnc(-c4cccc(NC(=O)c5ccccc5)c4)c3)nn2)[C@H](O)[C@H]1O | 0.627 | 29.5 | 12.6 | 2.64 | Active | Active | 2.96 |  |  |  | 
N[C@@H]1C[C@H](N)[C@@H](O)[C@H](O)[C@H]1O | > 1000 |  |  |  |  |  |  |  |  |  | 
N[C@@H]1C[C@H](N)[C@@H](OCCn2cc(CCC(=O)NCC(=O)Nc3nc(-c4ccccc4)cs3)nn2)[C@H](O)[C@H]1O | 5.13 |  | 74.9 | 8.56 | Active | Active | 11 | 89.5 | 85.3 | 2.1 | 1.7
CCCCNC(=O)Nc1cccc(-c2cn(Cc3cn(C[C@H]4O[C@@H](O[C@@H]5[C@@H](O)[C@H](N)C[C@H](N)[C@H]5O[C@H]5O[C@H](CN)[C@@H](O)[C@H](O)[C@H]5N)[C@H](O)[C@@H]4O[C@H]4O[C@@H](CN)[C@@H](O)[C@H](O)[C@H]4N)nn3)cn2)c1 | 0.0461 |  | 25.6 | 0.0164 |  |  | 0.0222 |  |  | 1.5 | 1.1
Nc1cccc(-c2cn(Cc3cn(CCO[C@H]4[C@H](O)[C@@H](O)[C@H](N)C[C@@H]4N)nn3)cn2)c1 | 3.53 | > 500 | 81.1 | 3.92 | Active | Active | 4.27 | 20.3 | 18.2 | 1.2 | 1.1
N[C@@H]1C[C@H](N)[C@@H](OCCn2cc(Cn3cnc(-c4cccc(NC(=O)c5ccc6ccccc6c5)c4)c3)nn2)[C@H](O)[C@H]1O | 6.78 |  | > 100 | 8.51 | Active | Active | 9.02 | 177 | > 500 | 1.3 | 1.3
CCCCNC(=O)Nc1cccc(-c2cn(Cc3cn(CCO[C@H]4[C@H](O)[C@@H](O)[C@H](N)C[C@@H]4N)nn3)cn2)c1 | 1.62 |  | 72.4 | 3.65 |  |  | 2.11 |  |  | 1.3 | 2.2
NC[C@@H]1O[C@H](O[C@H]2[C@@H](O)[C@H](O[C@@H]3[C@@H](O)[C@H](N)C[C@H](N)[C@H]3O[C@H]3O[C@H](CN)[C@@H](O)[C@H](O)[C@H]3N)O[C@@H]2Cn2cc(Cn3cnc(-c4cccc(NC(=O)c5ccccc5)c4)c3)nn2)[C@H](N)[C@@H](O)[C@@H]1O | 0.0189 | 20.4 | 8.3 | 0.0208 |  |  | 0.0244 |  |  | 1.3 | 1.1
Nc1ncnc2c1ncn2Cc1cn(CCO[C@H]2[C@H](O)[C@@H](O)[C@H](N)C[C@@H]2N)nn1 | 11.1 |  |  | > 1000 |  |  | 47.1 |  |  | 4.2 | 
N[C@@H]1C[C@H](N)[C@@H](OCCn2cc(Cn3ccc(O)nc3=O)nn2)[C@H](O)[C@H]1O | 17.1 |  |  | > 1000 |  |  | > 1000 |  |  |  | 
Nc1ccn(Cc2cn(CCO[C@H]3[C@H](O)[C@@H](O)[C@H](N)C[C@@H]3N)nn2)c(=O)n1 | 101 |  |  | > 1000 |  |  | > 1000 |  |  |  | 
